Assay results from ChEMBL document CHEMBL3297713, “Discovery, optimization, and biological evaluation of 5-(2-(trifluoromethyl)phenyl)indazoles as a novel class of transient receptor potential A1 (TRPA1) antagonists” (J Med Chem, 2014).

Assays:
[1] = AUC in Wistar rat at 10 mg/kg, po; assay type: ADME, organism-based; parameters: dose 10 mg/kg, route oral; details: plasma
How it was run: (§1)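 Male Wistar rats dosed orally at 10 mg/kg as a suspension in 0.5% methylcellulose/0.5% Tween80.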

[2] = biological target: Transient receptor potential cation channel subfamily A member 1 (Rattus norvegicus) (UniProt Q6RI86); assay: (§2) Antagonist activity at rat TRPA1 expressed in CHO-TREX cells assessed as inhibition of cinnamaldehyde-induced calcium flux incubated 10 mins prior to cinnamaldehyde addition by FLIPR assay relative to control; assay type: cell-based; parameters: concentration or dose not given beside the values
Chain of Transient receptor potential cation channel subfamily A member 1 (Rattus norvegicus) (Q6RI86 whole entry): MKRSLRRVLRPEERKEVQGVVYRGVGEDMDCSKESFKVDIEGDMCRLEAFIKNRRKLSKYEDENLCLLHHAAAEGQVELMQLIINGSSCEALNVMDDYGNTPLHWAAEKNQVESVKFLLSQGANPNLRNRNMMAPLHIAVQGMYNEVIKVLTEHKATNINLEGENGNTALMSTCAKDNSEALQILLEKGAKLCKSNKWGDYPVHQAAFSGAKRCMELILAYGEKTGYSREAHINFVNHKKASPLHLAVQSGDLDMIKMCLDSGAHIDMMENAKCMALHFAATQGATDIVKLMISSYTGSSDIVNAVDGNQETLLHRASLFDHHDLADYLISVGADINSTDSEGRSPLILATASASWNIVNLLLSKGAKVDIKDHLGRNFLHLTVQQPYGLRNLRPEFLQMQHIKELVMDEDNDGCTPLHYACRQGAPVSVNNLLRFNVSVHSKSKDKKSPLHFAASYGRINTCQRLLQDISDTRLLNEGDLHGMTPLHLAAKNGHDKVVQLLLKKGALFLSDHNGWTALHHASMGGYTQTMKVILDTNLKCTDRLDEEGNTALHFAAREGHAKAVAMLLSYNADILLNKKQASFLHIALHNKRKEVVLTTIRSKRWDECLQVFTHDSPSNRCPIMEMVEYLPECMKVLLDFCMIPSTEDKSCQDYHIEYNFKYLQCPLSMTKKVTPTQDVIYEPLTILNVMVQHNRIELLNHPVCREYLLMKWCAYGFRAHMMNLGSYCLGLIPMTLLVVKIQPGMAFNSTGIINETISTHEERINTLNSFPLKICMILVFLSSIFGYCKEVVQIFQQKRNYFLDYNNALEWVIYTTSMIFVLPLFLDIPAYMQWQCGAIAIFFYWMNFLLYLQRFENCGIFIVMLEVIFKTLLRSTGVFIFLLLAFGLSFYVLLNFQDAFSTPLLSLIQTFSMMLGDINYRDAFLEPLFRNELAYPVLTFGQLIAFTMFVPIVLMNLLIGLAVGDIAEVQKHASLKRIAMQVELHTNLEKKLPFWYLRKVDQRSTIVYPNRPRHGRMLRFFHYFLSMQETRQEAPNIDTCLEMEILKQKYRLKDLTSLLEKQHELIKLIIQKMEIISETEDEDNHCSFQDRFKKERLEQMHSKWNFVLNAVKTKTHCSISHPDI
How it was run: (§3)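 TRPA1-expressing CHO-TREX cells, channel expression induced with tetracycline (0.5 µg/mL human, 1 µg/mL mouse or rat). Cells loaded with Fluo4-AM for 90 min at room temperature, washed, then test agent added in HBSS/20 mM HEPES/2.5 mM probenecid/0.1% BSA. Agonist added 10 min later at EC80: human cinnamaldehyde 30 µM, AITC 2.5 µM, dibenzoxazepine-carboxamide 5 nM; rat and mouse cinnamaldehyde 40 µM. FLIPR calcium flux; mean of triplicates fitted to sigmoidal dose-response curves.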

[3] = biological target: Transient receptor potential cation channel subfamily A member 1 (Rattus norvegicus, UniProt Q6RI86); assay: as §2; assay type: cell-based; how it was run: as §3
Chain of Transient receptor potential cation channel subfamily A member 1 (Rattus norvegicus, UniProt Q6RI86) (Q6RI86 whole entry): as above

[4] = biological target: T1, Transient receptor potential cation channel subfamily A member 1 (Homo sapiens, UniProt O75762); assay: Antagonist activity at human TRPA1 expressed in CHO-TREX cells assessed as inhibition of cinnamaldehyde-induced calcium flux incubated 10 mins prior to cinnamaldehyde addition by FLIPR assay relative to control; assay type: cell-based; how it was run: as §3
T1 sequence (O75762 whole entry): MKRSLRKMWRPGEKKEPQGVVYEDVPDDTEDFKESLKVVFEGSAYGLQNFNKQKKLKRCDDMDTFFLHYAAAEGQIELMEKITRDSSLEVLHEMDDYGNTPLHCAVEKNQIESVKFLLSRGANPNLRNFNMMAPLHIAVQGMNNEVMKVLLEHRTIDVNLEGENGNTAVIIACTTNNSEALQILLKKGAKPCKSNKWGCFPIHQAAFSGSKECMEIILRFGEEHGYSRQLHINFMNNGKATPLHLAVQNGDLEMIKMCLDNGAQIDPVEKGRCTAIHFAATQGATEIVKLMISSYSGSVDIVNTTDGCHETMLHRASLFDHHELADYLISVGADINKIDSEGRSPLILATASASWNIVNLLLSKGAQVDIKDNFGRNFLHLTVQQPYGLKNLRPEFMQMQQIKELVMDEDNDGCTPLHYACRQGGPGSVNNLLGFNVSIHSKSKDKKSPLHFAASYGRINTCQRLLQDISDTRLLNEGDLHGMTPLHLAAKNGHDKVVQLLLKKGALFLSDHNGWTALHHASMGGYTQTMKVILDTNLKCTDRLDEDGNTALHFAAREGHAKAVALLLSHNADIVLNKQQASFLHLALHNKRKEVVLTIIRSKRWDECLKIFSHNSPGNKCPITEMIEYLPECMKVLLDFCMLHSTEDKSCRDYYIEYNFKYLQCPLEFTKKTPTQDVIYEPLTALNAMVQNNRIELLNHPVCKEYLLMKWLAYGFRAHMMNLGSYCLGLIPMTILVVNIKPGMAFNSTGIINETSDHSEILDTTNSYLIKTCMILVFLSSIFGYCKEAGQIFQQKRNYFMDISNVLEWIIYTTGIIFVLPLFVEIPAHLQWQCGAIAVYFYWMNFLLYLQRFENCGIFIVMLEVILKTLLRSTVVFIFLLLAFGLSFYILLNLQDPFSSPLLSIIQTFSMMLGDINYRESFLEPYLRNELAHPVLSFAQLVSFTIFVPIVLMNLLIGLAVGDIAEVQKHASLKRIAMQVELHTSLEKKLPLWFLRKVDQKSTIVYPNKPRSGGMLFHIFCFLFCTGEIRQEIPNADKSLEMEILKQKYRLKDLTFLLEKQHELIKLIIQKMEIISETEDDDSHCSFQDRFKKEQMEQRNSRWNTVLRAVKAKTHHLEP

[5] = Volume of distribution at steady state in Wistar rat at 1 mg/kg, iv; assay type: ADME, organism-based; parameters: dose 1 mg/kg, route intravenous; details: in vivo, read-out: Vdss
How it was run: (§4)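 Wistar rats given 1 mg/kg i.v. as a solution in 75% PEG200/25% D5W.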

[6] = Half life in Wistar rat at 1 mg/kg, iv; assay type: ADME, organism-based; parameters: dose 1 mg/kg, route intravenous; details: in vivo; how it was run: as §4
[7] = system: CHO-K1; assay: Selectivity ratio of IC50 for human TRPV1 expressed in CHOK1 cells to IC50 for human TRPA1 expressed in CHO-TREX cells; assay type: cell-based
How it was run: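 Stable hTRPV1 CHO-K1 and tetracycline-induced (0.5 µg/mL) hTRPA1 CHO-TREX cells were loaded with Fluo4-AM for 90 min at room temperature and read on FLIPR. Antagonist preincubation was 10 min before EC80 agonist: capsaicin 40 nM (TRPV1); cinnamaldehyde 30 µM, AITC 2.5 µM or dibenzoxazepine carboxamide 5 nM (TRPA1). Buffer contained probenecid and BSA. IC50s were fitted from triplicate means of max−min calcium signal.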

[8] = biological target: T2, Transient receptor potential cation channel subfamily V member 3 (Homo sapiens, UniProt Q8NET8); assay: (§5) Antagonist activity at human TRPV3 expressed in CHOK1 cells assessed as inhibition of 2-APB-induced calcium flux incubated 10 mins prior to 2-APB addition by FLIPR assay relative to control; assay type: cell-based, CHO-K1
T2 sequence (Q8NET8 whole entry): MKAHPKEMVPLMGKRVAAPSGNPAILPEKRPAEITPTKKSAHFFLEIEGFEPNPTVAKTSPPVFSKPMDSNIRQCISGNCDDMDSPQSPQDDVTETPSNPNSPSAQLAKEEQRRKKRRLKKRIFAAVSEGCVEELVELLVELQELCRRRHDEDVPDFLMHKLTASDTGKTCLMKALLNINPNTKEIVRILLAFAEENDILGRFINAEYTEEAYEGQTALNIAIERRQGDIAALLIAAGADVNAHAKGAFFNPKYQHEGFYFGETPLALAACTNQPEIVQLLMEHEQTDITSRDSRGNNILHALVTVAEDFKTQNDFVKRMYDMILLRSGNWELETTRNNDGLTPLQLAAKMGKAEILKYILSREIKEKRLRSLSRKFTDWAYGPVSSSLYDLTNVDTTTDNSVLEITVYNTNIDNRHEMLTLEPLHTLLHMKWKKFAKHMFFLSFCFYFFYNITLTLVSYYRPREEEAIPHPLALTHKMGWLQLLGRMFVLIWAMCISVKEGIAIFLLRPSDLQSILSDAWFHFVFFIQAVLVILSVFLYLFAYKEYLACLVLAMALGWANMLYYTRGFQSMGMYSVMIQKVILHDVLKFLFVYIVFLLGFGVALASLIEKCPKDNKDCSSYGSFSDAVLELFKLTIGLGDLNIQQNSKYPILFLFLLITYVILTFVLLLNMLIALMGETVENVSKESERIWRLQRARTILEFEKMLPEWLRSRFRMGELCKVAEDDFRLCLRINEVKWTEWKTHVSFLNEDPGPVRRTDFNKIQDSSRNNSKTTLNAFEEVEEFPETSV

[9] = biological target: T3, Transient receptor potential cation channel subfamily V member 3 (Homo sapiens) (UniProt Q8NET8); assay: as §5; assay type: cell-based; parameters: concentration or dose not given beside the values; details: CHO-K1
T3 sequence (whole entry): T2 sequence (Q8NET8 whole entry)

[10] = biological target: Transient receptor potential cation channel subfamily M member 8 (Homo sapiens, UniProt Q7Z2W7); assay: Antagonist activity at human TRPM8 expressed in CHOK1 cells assessed as inhibition of menthol-induced calcium flux incubated 10 mins prior to menthol addition by FLIPR assay relative to control; assay type: cell-based, CHO-K1
[11] = system: CHO-K1; assay: Selectivity ratio of IC50 for human TRPM8 expressed in CHOK1 cells to IC50 for human TRPA1 expressed in CHO-TREX cells; assay type: cell-based
How it was run: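 FLIPR calcium-flux antagonist assays with Fluo4-AM loading (90 min, room temperature) in HBSS/20 mM HEPES/2.5 mM probenecid/0.1% BSA. Compound added 10 min before agonist at EC80: 40 µM menthol for CHO-K1 hTRPM8; for tetracycline-induced (0.5 µg/mL) CHO-TREX hTRPA1, 30 µM cinnamaldehyde, 2.5 µM AITC or 5 nM dibenzoxazepine carboxamide. Response is maximum minus minimum. IC50s come from sigmoidal fits of triplicate means.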

[12] = system: CHO-K1; assay: Selectivity ratio of IC50 for human TRPV3 expressed in CHOK1 cells to IC50 for human TRPA1 expressed in CHO-TREX cells; assay type: cell-based
How it was run: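 Calcium influx was measured by FLIPR in Fluo4-AM-loaded cells: hTRPV3 CHO-K1 challenged with 40 µM 2-APB, and hTRPA1 CHO-TREX (0.5 µg/mL tetracycline) challenged with 30 µM cinnamaldehyde, 2.5 µM AITC or 5 nM dibenzoxazepine carboxamide, all at EC80. Compounds were added 10 min ahead of agonist in HEPES-buffered HBSS with probenecid. Sigmoidal curves were fitted to triplicate means.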

[13] = biological target: Transient receptor potential cation channel subfamily A member 1 (Mus musculus, UniProt Q8BLA8); assay: (§6) Antagonist activity at mouse TRPA1 expressed in CHO-TREX cells assessed as inhibition of cinnamaldehyde-induced calcium flux incubated 10 mins prior to cinnamaldehyde addition by FLIPR assay relative to control; assay type: cell-based; how it was run: as §3
Chain of Transient receptor potential cation channel subfamily A member 1 (Mus musculus, UniProt Q8BLA8) (Q8BLA8 whole entry): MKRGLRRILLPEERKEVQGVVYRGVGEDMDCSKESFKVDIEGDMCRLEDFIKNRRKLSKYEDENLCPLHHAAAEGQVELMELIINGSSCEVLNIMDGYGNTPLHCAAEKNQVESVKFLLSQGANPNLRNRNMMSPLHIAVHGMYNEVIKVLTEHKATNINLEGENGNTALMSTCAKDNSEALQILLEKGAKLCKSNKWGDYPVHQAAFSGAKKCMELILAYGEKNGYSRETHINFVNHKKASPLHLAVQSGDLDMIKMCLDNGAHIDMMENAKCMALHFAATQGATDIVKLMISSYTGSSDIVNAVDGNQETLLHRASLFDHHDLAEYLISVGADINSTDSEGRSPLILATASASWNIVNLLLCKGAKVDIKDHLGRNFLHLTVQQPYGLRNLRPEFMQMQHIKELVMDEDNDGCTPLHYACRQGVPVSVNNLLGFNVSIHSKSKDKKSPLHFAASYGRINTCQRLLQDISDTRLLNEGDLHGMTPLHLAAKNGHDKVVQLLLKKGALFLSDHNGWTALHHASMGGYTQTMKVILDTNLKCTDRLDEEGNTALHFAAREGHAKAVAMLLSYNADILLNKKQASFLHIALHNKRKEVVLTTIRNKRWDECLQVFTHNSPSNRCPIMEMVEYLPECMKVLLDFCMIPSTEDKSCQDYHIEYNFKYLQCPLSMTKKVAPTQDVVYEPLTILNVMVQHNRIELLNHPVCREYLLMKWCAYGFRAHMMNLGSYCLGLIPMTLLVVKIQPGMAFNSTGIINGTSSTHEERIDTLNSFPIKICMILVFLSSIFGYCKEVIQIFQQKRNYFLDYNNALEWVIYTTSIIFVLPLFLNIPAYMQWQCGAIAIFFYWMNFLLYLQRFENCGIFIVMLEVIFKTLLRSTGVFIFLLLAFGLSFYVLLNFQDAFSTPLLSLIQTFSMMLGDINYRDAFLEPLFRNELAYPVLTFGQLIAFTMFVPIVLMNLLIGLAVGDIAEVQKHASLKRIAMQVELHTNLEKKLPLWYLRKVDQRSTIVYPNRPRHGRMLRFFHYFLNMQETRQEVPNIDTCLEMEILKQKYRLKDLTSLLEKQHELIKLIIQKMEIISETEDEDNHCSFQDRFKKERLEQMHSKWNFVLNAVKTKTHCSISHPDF

[14] = biological target: Transient receptor potential cation channel subfamily A member 1 (Mus musculus) (UniProt Q8BLA8); assay: as §6; assay type: cell-based; parameters: concentration or dose not given beside the values; how it was run: as §3
Chain of Transient receptor potential cation channel subfamily A member 1 (Mus musculus) (Q8BLA8 whole entry): as above

[15] = Oral bioavailability in Wistar rat at 10 mg/kg; assay type: ADME, organism-based; details: in vivo; how it was run: as §1
[16] = Clearance in Wistar rat at 1 mg/kg, iv; assay type: ADME, organism-based; parameters: dose 1 mg/kg, route intravenous; details: in vivo; how it was run: as §4
[17] = biological target: Transient receptor potential cation channel subfamily V member 1 (Homo sapiens, UniProt Q8NER1); assay: Antagonist activity at human TRPV1 expressed in CHOK1 cells assessed as inhibition of capsaicin-induced calcium flux incubated 10 mins prior to capsaicin addition by FLIPR assay relative to control; assay type: cell-based, CHO-K1
Chain of Transient receptor potential cation channel subfamily V member 1 (Q8NER1 whole entry): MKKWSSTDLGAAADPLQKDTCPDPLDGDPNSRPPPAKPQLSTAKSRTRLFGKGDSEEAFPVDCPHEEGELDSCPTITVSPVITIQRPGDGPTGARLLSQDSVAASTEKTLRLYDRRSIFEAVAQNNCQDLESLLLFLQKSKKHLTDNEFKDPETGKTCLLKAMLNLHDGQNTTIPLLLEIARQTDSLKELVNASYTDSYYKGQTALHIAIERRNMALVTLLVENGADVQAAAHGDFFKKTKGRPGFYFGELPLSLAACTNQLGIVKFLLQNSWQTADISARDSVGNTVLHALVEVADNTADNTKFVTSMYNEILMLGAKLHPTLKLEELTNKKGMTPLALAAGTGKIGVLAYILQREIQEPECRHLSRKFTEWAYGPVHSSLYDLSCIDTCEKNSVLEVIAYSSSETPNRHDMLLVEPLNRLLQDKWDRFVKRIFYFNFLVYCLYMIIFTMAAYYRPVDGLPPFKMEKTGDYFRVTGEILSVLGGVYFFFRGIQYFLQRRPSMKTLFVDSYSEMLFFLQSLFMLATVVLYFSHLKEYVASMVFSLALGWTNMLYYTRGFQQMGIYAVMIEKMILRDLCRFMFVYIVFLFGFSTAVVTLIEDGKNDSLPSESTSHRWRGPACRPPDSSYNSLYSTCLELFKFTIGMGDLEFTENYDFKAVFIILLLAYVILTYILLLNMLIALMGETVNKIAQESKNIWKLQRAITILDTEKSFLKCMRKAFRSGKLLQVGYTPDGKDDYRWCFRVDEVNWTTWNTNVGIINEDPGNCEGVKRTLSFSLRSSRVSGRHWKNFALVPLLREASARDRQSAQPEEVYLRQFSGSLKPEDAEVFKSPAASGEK

[18] = Tmax in Wistar rat at 10 mg/kg, po; assay type: ADME, organism-based; parameters: dose 10 mg/kg, route oral; details: in vivo; how it was run: as §1
[19] = Cmax in Wistar rat at 10 mg/kg, po; assay type: ADME, organism-based; parameters: dose 10 mg/kg, route oral; details: in vivo; how it was run: as §1
[20] = biological target: T1, Transient receptor potential cation channel subfamily A member 1; assay: Antagonist activity at TRPA1 (unknown origin)
How it was run: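 TRPA1 expressed in CHO-TREX cells, induced with tetracycline (0.5 µg/mL for human, 1 µg/mL for mouse or rat). Cells loaded with Fluo4-AM for 90 min at room temperature, then washed. Antagonist added 10 min before an EC80 agonist in HBSS/20 mM HEPES, 2.5 mM probenecid, 0.1% BSA. Calcium flux read by FLIPR. IC50 taken from sigmoidal curves of triplicate means.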

Compound `COc1cc2[nH]ncc2cc1-c1ccccc1C(F)(F)F` has an AUC [1] of 8.2 µM·h, an inhibition [2] of 99% and an IC50 [3] of 0.099 µM. For the same compound, the IC50 [4] was 0.026 µM, the inhibition [4] was 98% and the Vd [5] was 3.6 L/kg. For the same compound, the half-life [6] was 6.6 h, the Ratio IC50 [7] was > 100 and the IC50 [8] was > 30 µM. It also gave an inhibition [9] of 35%, an IC50 [10] of 10.9 µM and an inhibition ([10]; CHO-K1) of 100%. For the same compound, the Ratio IC50 [11] was > 100, the Ratio IC50 [12] was > 100 and the IC50 [13] was 0.161 µM. For the same compound, the inhibition [14] was 100%, the bioavailability [15] was 50% and the clearance [16] was 35.5 mL/min/kg. For the same compound, the IC50 [17] was > 30 µM, the inhibition ([17]; CHO-K1) was 35% and the Tmax [18] was 0.8 h. It also gave a Cmax [19] of 2000 nM.
In the case of `CC(C)c1ccc(NC(=O)Cn2cnc3c2c(=O)n(C)c(=O)n3C)cc1`, the IC50 [20] is reported as 2.3 µM.
